Compound activity: PubChem, several laboratories
A selection: hits, their analogues and other compounds. The true share with any hit is near 9%.
M1 antagonist = antagonists of rat M1 muscarinic receptor. B-score at 10 µM. AID 628, 2007. CHO-M1 cells, Fluo-4 calcium, ACh EC80 antagonist mode; active compounds read low. Muscarinic acetylcholine receptor M1 (Rattus norvegicus), P08482. actives 3.4% (n = 64,000);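 active = calcium fluorescence response, raw or row-and-column corrected B-score, differing from the plate sample mean either way at a set confidence level, mostly lower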
mHtt clearance = clearance of mutant huntingtin inclusions, primary screen, imaging, HeLa Exon1htt(103Q)mCFP, confocal imaging; aggregate imaging; zero = plate's median compound well; inhibition, % at 1.5 µM; actives 0.42% (n = 47,000);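 active = inhibition of aggregate fluorescence above about 70%, also judged a hit by eye on the cell image, limit read from the data, passing the limit was not always enough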;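 note: cells exposed to compound for three days before fixation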
M1 agonist = M1 muscarinic receptor agonists, primary screen, CHO-M1 cells, Fluo-4 calcium, agonist mode; Muscarinic acetylcholine receptor M1; Fluo-4 calcium fluorescence; active compounds read high; B-score at 10 µM; actives 3% (n = 64,000); AID 626, 2007;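 active = fluorescence rise, raw or as B-score row- and column-corrected plate score, outside the 99.7% band of its plate's samples, either direction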
D1 mod = D1 CRE-luciferase signal change, two-sided – cell-based, HEK293 D1, dopamine EC30, D1 allosteric modulator project, primary screen; D(1A) dopamine receptor (Homo sapiens), P21728; dopamine EC30 potentiation; actives deviate in either direction; B-score at 10 µM; actives 5.9% (n = 58,000); AID 641, 2007;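 active = luminescence count or its row- and column-corrected plate score outside the 99.7% band of the plate's sample wells, on either side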
Target sequence (P21728 whole entry, looked up): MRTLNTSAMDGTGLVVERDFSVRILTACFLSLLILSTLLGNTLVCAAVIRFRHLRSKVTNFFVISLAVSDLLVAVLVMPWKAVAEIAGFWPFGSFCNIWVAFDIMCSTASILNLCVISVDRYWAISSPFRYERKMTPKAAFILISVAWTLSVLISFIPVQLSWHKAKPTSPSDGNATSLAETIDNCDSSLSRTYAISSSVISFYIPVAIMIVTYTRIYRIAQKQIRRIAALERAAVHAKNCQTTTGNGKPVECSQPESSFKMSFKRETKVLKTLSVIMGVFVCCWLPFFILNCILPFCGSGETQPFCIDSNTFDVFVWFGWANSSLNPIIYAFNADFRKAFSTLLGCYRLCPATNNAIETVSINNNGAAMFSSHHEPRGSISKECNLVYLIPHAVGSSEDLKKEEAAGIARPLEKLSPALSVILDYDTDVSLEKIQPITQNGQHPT
AP ELISA ortho = alternative complement pathway inhibitors, primary screen, biochemical, ELISA, human serum, orthogonally pooled compounds; AID 1235, 2008; inhibition, % at 5 µM; LPS-coated ELISA, C3 deposition; tested in compound mixtures; actives 0.08% (n = 62,000);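 active = inhibition above 30% in each of the two pooled mixtures holding the compound, so the lower value exceeds 30%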;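 note: 0% = serum in Mg-EGTA without compound and 100% = EDTA serum blank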
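Test system – human serum alternative complement pathway, C3 deposition on LPS-coated wells · Buffer or medium – diluted human serum in Mg2+-EGTA GVB++ · Compound dosing – 5 µM each compound, pools of ten, 50 µM per pool · Schedule – 1 h serum-compound exposure at 37 °C · Measured by – Anti-C3 ELISA, OD 450 nm · Read-out basis – percent inhibition of C3 deposition onto LPS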
M1 antag confirm = rat M1 muscarinic receptor antagonists, confirmation, CHO cells, Fluo-4 calcium, duplicate | calcium response (max-min fluorescence) at 10 µM | shares compounds with M1 antagonist | ACh EC80 antagonism; active compounds read low | actives 43% (n = 1,700);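 active = calcium response below the same-plate mean of wells given acetylcholine alone at its 80%-effect dose, minus 3 SD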;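 note: raw fluorescence intensity difference in arbitrary instrument units and not normalized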
mGluR4 antag = human mGluR4 response to M1 antagonist hits, M1 allosteric modulator project, cell-based, antagonist mode, secondary assay 1 | actives 0.9% (n = 1,700) | CHO-mGluR4 calcium flux, Fluo-4 fluorescence, glutamate EC80; active compounds read low | shares compounds with M1 antagonist | fluorescence response (max-min) at 10 µM;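 active = fluorescence response below the plate's average for near-maximal glutamate wells, less 3 SD of those wells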;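 note: raw unnormalized fluorescence span taken in the window right after glutamate addition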
Active calls of the source: *.

How did CCCS(=O)(=O)N1CCCC(C(=O)N2CCC(Cc3ccccc3)CC2)C1 (centres undefined) do in these assays?
M1 antagonist: -5.2*; M1 agonist: -0.389; D1 mod: -0.743; AP ELISA ortho: 3.0; M1 antag confirm: 577; mGluR4 antag: 260

How did Nc1nc2ccccc2n1/N=C/c1ccc(Br)cc1 do in these assays?
M1 antagonist: -6.71*; M1 agonist: -1.02; D1 mod: 0.0234; AP ELISA ortho: -7.7; M1 antag confirm: 707; mGluR4 antag: 220

How did COC(=O)c1sc(S(=O)(=O)N2CCCCC2)c(C(=O)OC)c1C do in these assays?
M1 antagonist: -4.48*; M1 agonist: -0.0443; D1 mod: -1.2; AP ELISA ortho: 4.1; M1 antag confirm: 248*; mGluR4 antag: 200

What do the screens show for `CCC(C)N(CCNC(=O)CC1Oc2ccccc2NC1=O)C1CCCCC1` (centres undefined)?
M1 antagonist: -10.6*; mHtt clearance: 54.0; M1 agonist: -0.0933; D1 mod: -1.65; AP ELISA ortho: 6.1; M1 antag confirm: 61.2*; mGluR4 antag: 229

How did CN1CCN(C(=O)CN(Cc2ccc(Cl)cc2)S(C)(=O)=O)CC1 do in these assays?
M1 antagonist: -2.52*; M1 agonist: 0.585; D1 mod: -0.129; AP ELISA ortho: 18.1; M1 antag confirm: 538; mGluR4 antag: 211

How did C=CCN1C(=O)C2(/C(=C(\O)c3ccc4c(c3)OCCO4)C(=O)C(=O)N2CCCOC)c2ccccc21 (centres undefined) do in these assays?
M1 antagonist: -0.163; mHtt clearance: -0.1; M1 agonist: -0.323; D1 mod: -1.73; AP ELISA ortho: 3.0

Results for Cc1nc2sccn2c(=O)c1CCN1CCC(=C(c2ccc(F)cc2)c2ccc(F)cc2)CC1 ?
M1 antagonist: -5.14*; M1 agonist: -0.0154; D1 mod: -2.93; AP ELISA ortho: 6.5; M1 antag confirm: 324*; mGluR4 antag: 292

Results for Cc1sc2ncnc(OCC(=O)c3ccc(S(=O)(=O)N4CCCC4)cc3)c2c1C ?
M1 antagonist: -3.11*; M1 agonist: -0.296; D1 mod: 1.1; AP ELISA ortho: -1.1; M1 antag confirm: 540; mGluR4 antag: 236

What do the screens show for `O=c1c2c(nc3n1CCCCC3)-c1ccccc1CC21CCCC1`?
M1 antagonist: -8.22*; M1 agonist: -0.894; D1 mod: -0.185; AP ELISA ortho: -6.2; M1 antag confirm: 314*; mGluR4 antag: 264

How did COC(=O)CCCc1nc2ccccc2s1 do in these assays?
M1 antagonist: -2.46*; M1 agonist: -1.14; D1 mod: -0.117; AP ELISA ortho: 14.4; M1 antag confirm: 633; mGluR4 antag: 239

Results for Cc1cc(NC(=O)C2C3C(=O)N(CCC(C)C)C(C(=O)NCc4ccccc4)C34C=CC2(C)O4)no1 (centres undefined) ?
M1 antagonist: 0.347; mHtt clearance: 8.9; M1 agonist: 0.435; D1 mod: -0.18; AP ELISA ortho: -0.9

How did Cc1cc(C)c2cc(CN(CC3CCCO3)S(=O)(=O)c3ccc4c(c3)OCCO4)c(=O)[nH]c2c1 (centres undefined) do in these assays?
M1 antagonist: 0.0129; mHtt clearance: 19.9; M1 agonist: 0.788; AP ELISA ortho: 6.7

What do the screens show for `Cc1ccccc1N1C(=O)c2ccccc2N2C(=O)c3ccccc3C12` (centres undefined)?
mHtt clearance: -16.5

How did Cc1ccc(N=C2SCCCN2C(=O)c2ccco2)cc1Cl do in these assays?
M1 antagonist: -1.94*; M1 agonist: -0.324; D1 mod: -0.27; AP ELISA ortho: 0.3; M1 antag confirm: 532*; mGluR4 antag: 240

How did CCCCSc1nc2c(cc1C#N)CCC2 do in these assays?
M1 antagonist: -0.103; mHtt clearance: -30.6; M1 agonist: 0.575; D1 mod: 2.12; AP ELISA ortho: -1.9

What do the screens show for `CN(Cc1ccccc1)Cc1nc2c(c(=O)n(C)c(=O)n2C)n1CCc1ccccc1`?
M1 antagonist: 0.708; M1 agonist: 0.83; D1 mod: 0.388

Results for CCOC(=O)C1CCCN(C2CC(=O)N(c3ccc(C)c(C)c3)C2=O)C1 (centres undefined) ?
M1 antagonist: 0.22; mHtt clearance: 38.3; M1 agonist: 1.18; D1 mod: 1.21; AP ELISA ortho: 5.5

What do the screens show for `CCN(CC(=O)NCCc1ccc(S(N)(=O)=O)cc1)Cc1nc2ccccc2c(=O)[nH]1`?
M1 antagonist: -2*; M1 agonist: 0.0301; AP ELISA ortho: 6.1; M1 antag confirm: 636; mGluR4 antag: 238

Results for COc1ccc(CCn2c(=N)c(C(=O)NCc3ccco3)cc3c(=O)n4ccccc4nc32)cc1 ?
M1 antagonist: -2.71*; M1 agonist: 0.705; D1 mod: -3.72*; AP ELISA ortho: 5.7; M1 antag confirm: 540; mGluR4 antag: 229

How did CCCS(=O)(=O)N1CCCC(C(=O)N2CCN(c3ccccn3)CC2)C1 (centres undefined) do in these assays?
M1 antagonist: -2.57*; mHtt clearance: 12.6; M1 agonist: 0.0381; D1 mod: 1.85; AP ELISA ortho: 3.8; M1 antag confirm: 525; mGluR4 antag: 191

Results for Oc1c(C(c2ccco2)N2CCN(C(c3ccccc3)c3ccccc3)CC2)sc2ncnn12 (centres undefined) ?
M1 antagonist: -3.44*; M1 agonist: -0.408; D1 mod: -0.0123; AP ELISA ortho: 6.7; M1 antag confirm: 512*; mGluR4 antag: 267

What do the screens show for `Cc1cc(-c2ccccc2)c2nncn2n1`?
M1 antagonist: -13.7*; M1 agonist: 0.353; D1 mod: 0.25; AP ELISA ortho: 7.2; M1 antag confirm: 635; mGluR4 antag: 206

Results for CCOc1cccc(-c2nnc3sc(C4CCCCC4)nn23)c1 ?
M1 antagonist: -0.919; mHtt clearance: 12.1; M1 agonist: -0.161

How did COC(=O)COn1c(SCC(=O)OC)nc2ccccc2c1=O do in these assays?
M1 antagonist: 0.114; M1 agonist: -0.0313

What do the screens show for `COc1ccc(C2C3C(=O)N(Cc4ccccc4)C(=O)C3ON2c2ccccc2)c(OC)c1OC` (centres undefined)?
M1 antagonist: -2.93*; M1 agonist: 0.256; D1 mod: -0.00211; AP ELISA ortho: -9.4; M1 antag confirm: 654; mGluR4 antag: 188

What do the screens show for `c1ccc(CNc2ccc3c(c2)ncn3C2CCCCC2)nc1`?
M1 antagonist: -4.92*; mHtt clearance: 18.1; M1 agonist: 0.821; D1 mod: -0.52; AP ELISA ortho: 7.7; M1 antag confirm: 622; mGluR4 antag: 251
